{"source": "paper PMC7884954", "about": "(International Journal of Nanomedicine, 2021)", "key": {"SK-OV-3 cells [1]": {"test_system": "SK-OV-3 cells", "assay": "In vitro cytotoxicity", "assay_type": "cell-based, human", "procedure,_shortened": "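SK-OV-3 cells (IMDM, 10% FCS, non-essential amino acids, 37°C, 7% CO2) were seeded at 10,000/well and left to adhere overnight. They were exposed to a concentration series of free drug (in DMSO) or formulations for 4 h, then switched to fresh medium without irradiation (dark). Next day, MTT (2 mg.mL−1) was added for 4 h, formazan was dissolved in DMSO, and A570 was read. Untreated cells were set as 100%. Three independent experiments; IC50 from non-linear fit.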"}, "SK-OV-3 cells [2]": {"test_system": "SK-OV-3 cells", "assay": "Assessment of reactive oxygen species", "assay_type": "cell-based, human", "details": "mTHPC 5 µM, THP 50 µM, 4 h, light dose 0.5 J.cm^−2 vs dark", "procedure,_shortened": "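SK-OV-3 cells (IMDM, 10% FCS, non-essential amino acids, 37°C, 7% CO2) were seeded at 25,000/well overnight and washed with DPBS pH 7.4 containing Ca2+/Mg2+. They were loaded with 25 µM H2DCFDA for 1 h at 37 °C, washed, then exposed to free drug or formulation for 4 h at 37°C. After medium exchange, cells were irradiated at 652 nm, lysed, and read at λex 485/λem 520 nm.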"}, "Ex vivo hemolysis assay": {"assay": "Ex vivo hemolysis assay", "details": "human, washed red blood cells (RBC suspension diluted 1:50), pH 7.4", "procedure,_shortened": "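Donor blood in EDTA was spun at 500× g for 5 min. RBCs were washed three times in DPBS pH 7.4, then diluted 1:50 in PBS. The suspension was incubated with test formulations in V-bottom plates for 1 h at 37 °C with orbital shaking. After centrifugation, supernatant absorbance was read at 540 nm. Triton X-100 defined 100% hemolysis, with saline as the other control. Triplicates, mean ± S.D.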"}, "blood plasma": {"test_system": "blood plasma", "assay": "Activated partial thromboplastin time test", "procedure,_shortened": "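Plasma was separated from fresh blood by centrifugation at 5000x g for 5 min. It was mixed with an equal volume of test formulation and aPTT reagent, and coagulation was activated with pre-warmed […] CaCl2. Clotting time (s) was recorded spectrophotometrically on a coagulation analyzer, […]. Triplicates, mean ± S.D.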"}, "SK-OV-3 cells [3]": {"test_system": "SK-OV-3 cells", "assay": "In vitro genotoxicity, alkaline comet assay", "assay_type": "cell-based, human", "details": "SK-OV-3, 4 h, equitoxic dose, light dose 0.05 Jcm^−2", "procedure,_shortened": "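SK-OV-3 cells (100,000/well, six-well plate) adhered overnight, then treated with test formulations for 4 h at 37 °C. After a medium change, cells were irradiated at an equitoxic light dose giving 80% viability and returned for 12 h. Cells were trypsinised, washed twice in PBS, set to 80,000 cells/mL and embedded in 1% low-melting agarose. Slides were ethanol-fixed (70%, 20 min), SYBR Safe-stained and viewed by fluorescence microscopy; 50 comets scored per formulation.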"}, "SK-OV-3 cells [4]": {"test_system": "SK-OV-3 cells", "assay": "Cellular uptake pathway analysis with chlorpromazine and Filipin-III", "assay_type": "cell-based, human", "details": "30 µM chlorpromazine, 15 µM Filipin III, light dose 0.5 Jcm^−2", "procedure,_shortened": "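SK-OV-3 cells seeded at 10,000/well, adhered overnight (37 °C, 5% CO2), washed in PBS with Ca2+/Mg2+. Pre-incubated 1 h with chlorpromazine (30 µM) or Filipin III (15 µM), then exposed to test formulations or free drugs in DMSO (photosensitiser 1.5 µM, chemotherapeutic 50 µM) for a total of 4 h. Medium replaced, irradiated 0.50 J.cm−2, MTT after 24 h; un-irradiated dark control.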"}, "[5]": {"test_system": "female albino (BALB/c) mice", "assay": "In vivo acute toxicity: body visceral index", "details": "i.v., post 7 days", "procedure,_shortened": "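Female BALB/c mice (30–35 g, 8–10 weeks; 22 ± 2 °C, 12 h light/dark) were randomised into 6 groups of 3. Free drugs in 0.1% DMSO, formulations or saline were given i.v. via tail vein as two equal doses on days 1 and 3 (mTHPC 0.15 mg.kg−1, THP 5 mg.kg−1 equivalent). On day 7, after cervical dislocation, heart, kidney, liver and lungs were washed in saline and weighed. Organ-to-body weight index was compared with controls; mean ± S.D.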"}, "[6]": {"test_system": "female albino (BALB/c) mice", "assay": "In vivo acute toxicity: serum biochemical analysis", "details": "i.v., after 7 days", "procedure,_shortened": "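Female BALB/c mice (30–35 g, 8–10 weeks) were used in groups of 3. Free drugs in 0.1% DMSO, formulations or saline were given i.v. via tail vein as two equal doses on days 1 and 3 (mTHPC 0.15 mg.kg−1, THP 5 mg.kg−1 equivalent). On day 7, blood was drawn under anesthesia by thoracic puncture and spun at 1200x g for 10 min. Supernatant was stored at −20 °C and then analysed on a serum biochemistry analyzer.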"}, "[7]": {"test_system": "female albino (BALB/c) mice", "assay": "In vivo acute toxicity: histopathological examinations", "details": "i.v., after 7 days, H&E stain", "procedure,_shortened": "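Female BALB/c mice (30–35 g, 8–10 weeks) were randomised to 6 groups (n=3) and given test formulations i.v. via tail vein as two equal doses on days 1 and 3; the saline group was the control. OECD 425 was followed except for the i.v. route. At day 7 mice were killed by cervical dislocation. Heart, liver, kidney and lungs were saline-washed, sectioned by rotary microtome, H&E-stained and examined by light microscopy.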"}}, "data": [{"smiles": "COc1cccc2c1C(=O)c1c(O)c3c(c(O)c1C2=O)C[C@@](O)(C(=O)CO)C[C@@H]3O[C@H]1C[C@H](N)[C@H](O[C@@H]2CCCCO2)[C@H](C)O1", "note": "[THP, [2″R]‐4′‐O‐tetrahydropyranyl‐doxorubicin]", "values": [{"measurement": "Cytotoxicity (reduction in cell viability)", "setting": "SK-OV-3 cells [1]; SK-OV-3, dose of 100 µM, no irradiation", "result": "72.26 ± 5.40", "unit": "%"}, {"measurement": "Intracellular ROS production", "setting": "SK-OV-3 cells [2]", "result": "no significant difference in the ROS levels"}, {"measurement": "hemolysis at 1 h", "setting": "Ex vivo hemolysis assay", "result": 20, "unit": "%"}, {"measurement": "aPTT coagulation time", "setting": "blood plasma", "result": 127.7, "unit": "s"}, {"measurement": "DNA damage class (olive tail moment, comet assay)", "setting": "SK-OV-3 cells [3]", "result": "class-II (class-II damage (5–20%; low damage))"}, {"measurement": "Cellular uptake mechanism", "setting": "SK-OV-3 cells [4]", "result": "None of the inhibitors was able to minimize the uptake"}, {"measurement": "Visceral body index: kidney weight vs control group", "setting": "[5]", "result": "slight increase in the organ weight"}, {"measurement": "Visceral body index: liver weight vs control group", "setting": "[5]", "result": "highest increase"}, {"measurement": "ALP level vs control group", "setting": "[6]", "result": "highest increase"}, {"measurement": "ALT level vs control group", "setting": "[6]", "result": "increased"}, {"measurement": "AST level vs control group", "setting": "[6]", "result": "highest level"}, {"measurement": "Bilirubin level vs control group", "setting": "[6]", "result": "slightly higher"}, {"measurement": "Creatinine level vs control", "setting": "[6]", "result": "increased"}, {"measurement": "Total protein level", "setting": "[6]", "result": "slight increase"}, {"measurement": "Uric acid level vs control group", "setting": "[6]", "result": "moderately increased"}, {"measurement": "Histopathology: kidney", "setting": "[7]", "result": "signs of necrosis, apoptosis, as well as congestion of the renal tissue"}, {"measurement": "Histopathology: liver", "setting": "[7]", "result": "some signs of the apoptotic cells with fibrosis, pyknosis (condensation of nuclei due to apoptosis) and hepatic lesions"}, {"measurement": "Histopathology: lungs", "setting": "[7]", "result": "small changes in the lung′s histology with the breakage of the lung′s fiber"}]}, {"smiles": "Oc1cccc(-c2c3nc(c(-c4cccc(O)c4)c4ccc([nH]4)c(-c4cccc(O)c4)c4nc(c(-c5cccc(O)c5)c5ccc2[nH]5)CC4)C=C3)c1", "note": "[mTHPC, 5, 10, 15, 20-tetrakis (3-hydroxyphenyl) chlorin]", "values": [{"measurement": "Reduction of cell viability (dark toxicity)", "setting": "SK-OV-3 cells [1]; SK-OV-3, without irradiation, highest mTHPC concentration 5 µM", "result": "18.51 ± 1.87", "unit": "%"}, {"measurement": "Intracellular ROS production", "setting": "SK-OV-3 cells [2]", "result": "increased levels of intracellular ROS"}, {"measurement": "hemolysis at 1 h", "setting": "Ex vivo hemolysis assay", "result": 14, "unit": "%"}, {"measurement": "aPTT coagulation time", "setting": "blood plasma", "result": 60.2, "unit": "s"}, {"measurement": "DNA damage class (olive tail moment, comet assay)", "setting": "SK-OV-3 cells [3]", "result": "class-II (class-II damage (5–20%; low damage))"}, {"measurement": "Cellular uptake mechanism", "setting": "SK-OV-3 cells [4]", "result": "None of the inhibitors was able to minimize the uptake"}, {"measurement": "Visceral body index: kidney weight vs control group", "setting": "[5]", "result": "slight increase in the organ weight"}, {"measurement": "ALT level vs control group", "setting": "[6]", "result": "increased"}, {"measurement": "AST level vs control group", "setting": "[6]", "result": "slightly higher"}, {"measurement": "Bilirubin level vs control group", "setting": "[6]", "result": "slightly higher"}, {"measurement": "Creatinine level vs control", "setting": "[6]", "result": "increased"}, {"measurement": "Total protein level", "setting": "[6]", "result": "slight increase"}]}]}
